Assays:
BT-474 = experiment: Cytotoxicity against human BT-474 cells assessed as reduction in cell viability incubated for 48 hrs by MTT assay; type: functional, cell-based; conditions: BT-474, 48 h
Method in brief: (§1)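 Cancer cell lines were exposed to drug for 48 h, and the 50% inhibitory concentration was determined. Values are averages of three individual experiments. A549, HCT-116, BT-474 and MDA-MB-231 are human lines; B16F10 is a murine melanoma line.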

MDA-MB-231 = experiment: Cytotoxicity against human MDA-MB-231 cells assessed as reduction in cell viability incubated for 48 hrs by MTT assay; type: functional, cell-based; conditions: MDA-MB-231, 48 h; method in brief: as §1
A549 = experiment: Cytotoxicity against human A549 cells assessed as reduction in cell viability incubated for 48 hrs by MTT assay; type: functional, cell-based; conditions: A549, 48 h; method in brief: as §1
B16-F10 = experiment: Cytotoxicity against mouse B16-F10 cells assessed as reduction in cell viability incubated for 48 hrs by MTT assay; type: functional, cell-based; conditions: B16-F10, 48 h; method in brief: as §1
HCT-116 = experiment: Cytotoxicity against human HCT-116 cells assessed as reduction in cell viability incubated for 48 hrs by MTT assay; type: functional, cell-based; conditions: HCT-116, 48 h; method in brief: as §1
[1] = Cytotoxicity against human lung cancer cells assessed as reduction in cell viability incubated for 48 hrs by MTT assay; type: functional; conditions: Lung cancer cell line
[2] = Cytotoxicity against human lung cancer cells assessed as reduction in cell viability incubated for 24 hrs by MTT assay; type: functional; conditions: Lung cancer cell line
[3] = Cytotoxicity against human breast cancer cells assessed as reduction in cell viability incubated for 24 hrs by MTT assay; type: functional; conditions: Breast cancer cell line

| SMILES | IC50 (BT-474) | IC50 (MDA-MB-231) | IC50 (A549) | IC50 (B16-F10) | IC50 (HCT-116) | IC50 [1] | GI50 [2] | GI50 [3] |
| --- | --- | --- | --- | --- | --- | --- | --- | --- |
| O=C(/C=C\Nc1ccc2[nH]ccc2c1)c1nc(-c2ccc(C(F)(F)F)cc2)n2ccccc12 | 5.19 µM | 1.18 µM | 5.19 µM | 18.2 µM | 27.1 µM |  |  |  |
| O=C(/C=C\Nc1ccc(Cl)cc1)c1nc(-c2ccc(C(F)(F)F)cc2)n2ccccc12 | 3.82 µM | 3.84 µM | 18.5 µM | > 30 µM | 11.5 µM |  |  |  |
| COc1ccc(N/C=C\C(=O)c2nc(-c3ccc(C(F)(F)F)cc3)n3ccccc23)cc1OC | > 30 µM | > 30 µM | > 30 µM | > 30 µM | > 30 µM |  |  |  |
| COc1ccc(N/C=C\C(=O)c2nc(-c3ccc(F)cc3)n3ccccc23)cc1 | 15.7 µM | > 30 µM | 19.2 µM | 2.56 µM | > 30 µM |  |  |  |
| O=C(/C=C\Nc1ccc(O)cc1)c1cn(-c2ccccc2)nc1-c1ccc(F)cc1 |  |  |  |  |  | 1.5 µM |  |  |
| COc1ccc(-c2nc(C(=O)/C=C\Nc3ccc(Cl)cc3)c3ccccn23)cc1 | 37.3 µM | > 30 µM |  | 1.24 µM | > 30 µM |  |  |  |
| O=C(/C=C\Nc1ccc(F)cc1)c1nc(-c2ccc(C(F)(F)F)cc2)n2ccccc12 | > 30 µM | > 30 µM | > 30 µM | > 30 µM | > 30 µM |  |  |  |
| O=C(/C=C\Nc1cnc2ccccc2c1)c1nc(-c2ccccc2)n2ccccc12 | 19.7 µM | 12.3 µM | > 30 µM | 3.78 µM | > 30 µM |  |  |  |
| O=C1Nc2ccccc2/C1=C\c1nc(-c2ccccc2F)n2ccccc12 |  |  |  |  |  |  | 3.46 µM |  |
| COc1ccc(-c2nc(C(=O)/C=C\Nc3ccc4[nH]ccc4c3)c3ccccn23)cc1 | 13 µM | 28.7 µM | 4.8 µM | 5.12 µM | 17.4 µM |  |  |  |
| COC(=O)Nc1nc2cc(C(=O)c3cccs3)ccc2[nH]1 [NOCODAZOLE] | 2.72 µM | 1.83 µM | 3.63 µM | 3.12 µM | 2.82 µM |  |  |  |
| COc1ccc(N/C=C\C(=O)c2nc(-c3ccc(OC)cc3)n3ccccc23)cc1 | 15.4 µM | > 30 µM |  | 2.12 µM | > 30 µM |  |  |  |
| Fc1ccccc1-c1nc(-c2nc3ccc(C(F)(F)F)cc3[nH]2)c2ccccn12 |  |  |  |  |  |  |  | 1.37 µM |
| COc1ccc(N/C=C\C(=O)c2nc(-c3ccccc3)n3ccccc23)cc1 | 12.8 µM | 28.2 µM | > 30 µM | 1.79 µM | 7.01 µM |  |  |  |
| COc1ccc(N/C=C\C(=O)c2nc(-c3ccc(C(F)(F)F)cc3)n3ccccc23)cc1 | > 30 µM | > 30 µM | 21.8 µM | > 30 µM | 7.72 µM |  |  |  |
| O=C(/C=C\Nc1ccc2cc[nH]c2c1)c1nc(-c2ccc(C(F)(F)F)cc2)n2ccccc12 | > 30 µM | > 30 µM | > 30 µM | > 30 µM | > 30 µM |  |  |  |
| O=C(/C=C\Nc1ccc(F)cc1)c1nc(-c2ccc(F)cc2)n2ccccc12 | 16.9 µM | 25.1 µM | 13.2 µM | > 30 µM | > 30 µM |  |  |  |
| COc1ccc(N/C=C\C(=O)c2nc(-c3ccc(F)cc3)n3ccccc23)cc1OC | > 30 µM | > 30 µM | > 30 µM | > 30 µM | > 30 µM |  |  |  |
| Cc1cc2cc(N/C=C\C(=O)c3nc(-c4ccc(F)cc4)n4ccccc34)ccc2[nH]1 | > 30 µM | > 30 µM | > 30 µM | > 30 µM | > 30 µM |  |  |  |
| COc1ccc(-c2nc(C(=O)/C=C\Nc3ccc(F)cc3)c3ccccn23)cc1 | > 30 µM | > 30 µM | > 30 µM | > 30 µM | > 30 µM |  |  |  |
| O=C(/C=C\Nc1cnc2ccccc2c1)c1nc(-c2ccc(C(F)(F)F)cc2)n2ccccc12 | > 30 µM | > 30 µM | > 30 µM | > 30 µM | > 30 µM |  |  |  |

Reference: ChEMBL document CHEMBL4665711, “Synthesis of (Z)-3-(arylamino)-1-(3-phenylimidazo[1,5-a]pyridin-1-yl)prop-2-en-1-ones as potential cytotoxic agents” (Bioorg Med Chem Lett, 2020)
